Assay results as given in ChEMBL document CHEMBL4190320, “Clathrodin, hymenidin and oroidin, and their synthetic analogues as inhibitors of the voltage-gated potassium channels” (Eur J Med Chem, 2017).
Calls of active or inactive are those of the source. The rule behind the calls is not given here.

Assays:
[1] = molecular target: Potassium voltage-gated channel subfamily A member 1 (Homo sapiens, UniProt Q09470); experiment: Inhibition of human Kv1.1 expressed in CHO cells at -80 mV holding potential by whole cell automated patch clamp method; format: cell-based
Summary of the method: (§1)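 Human channels stably expressed in CHO cells, dissociated with 0.05% trypsin-EDTA, held in serum-free medium and resuspended in extracellular solution just before recording. Whole-cell QPatch recordings used a -80 mV holding potential and 500 ms steps to +30 mV at 0.067 Hz. Series resistance was 80% compensated with P/n leak subtraction. After 0.1% DMSO vehicle, four escalating concentrations were applied cumulatively.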

[2] = molecular target: Potassium voltage-gated channel subfamily A member 2 (Homo sapiens, UniProt P16389); experiment: Inhibition of human Kv1.2 expressed in CHO cells at -80 mV holding potential by whole cell automated patch clamp method; format: cell-based; summary of the method: as §1
[3] = molecular target: T1, Potassium voltage-gated channel subfamily A member 3 (Homo sapiens, UniProt P22001); experiment: Inhibition of human Kv1.3 expressed in CHO cells at -80 mV holding potential by whole cell automated patch clamp method; format: cell-based; summary of the method: as §1
[4] = molecular target: Potassium voltage-gated channel subfamily A member 4 (Homo sapiens, UniProt P22459); experiment: Inhibition of human Kv1.4 expressed in CHO cells at -80 mV holding potential by whole cell automated patch clamp method; format: cell-based; summary of the method: as §1
[5] = molecular target: Potassium voltage-gated channel subfamily A member 5 (Homo sapiens, UniProt P22460); experiment: Inhibition of human Kv1.5 expressed in CHO cells at -80 mV holding potential by whole cell automated patch clamp method; format: cell-based
[6] = molecular target: Potassium voltage-gated channel subfamily A member 6 (Homo sapiens, UniProt P17658); experiment: Inhibition of human Kv1.6 expressed in CHO cells at -80 mV holding potential by whole cell automated patch clamp method; format: cell-based; summary of the method: as §1
[7] = molecular target: Potassium voltage-gated channel subfamily A member 4 (Rattus norvegicus, UniProt P15385); experiment: Inhibition of rat Kv1.4 expressed in Xenopus laevis oocytes at -90 mV holding potential by two-electrode voltage clamp assay; format: cell-based
Summary of the method: (§2)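 Stage V-VI Xenopus laevis oocytes were injected with 50 nL cRNA (1 ng/nL). Currents were recorded by two-electrode voltage clamp. IC50 values come from at least 3 independent experiments and are given as mean ± standard error.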

[8] = molecular target: Potassium voltage-gated channel subfamily A member 6 (Rattus norvegicus, UniProt P17659); experiment: Inhibition of rat Kv1.6 expressed in Xenopus laevis oocytes at -90 mV holding potential by two-electrode voltage clamp assay; format: cell-based; summary of the method: as §2
[9] = molecular target: Potassium voltage-gated channel subfamily A member 1 (Rattus norvegicus) (UniProt P10499); experiment: Inhibition of rat Kv1.1 expressed in Xenopus laevis oocytes at 1 uM at -90 mV holding potential by two-electrode voltage clamp assay relative to control; format: cell-based
[10] = molecular target: Potassium voltage-gated channel subfamily A member 2 (Rattus norvegicus) (UniProt P63142); experiment: Inhibition of rat Kv1.2 expressed in Xenopus laevis oocytes at 1 uM at -90 mV holding potential by two-electrode voltage clamp assay relative to control; format: cell-based
[11] = molecular target: Potassium voltage-gated channel subfamily A member 4 (Rattus norvegicus) (UniProt P15385); experiment: Inhibition of rat Kv1.4 expressed in Xenopus laevis oocytes at 1 uM at -90 mV holding potential by two-electrode voltage clamp assay relative to control; format: cell-based
[12] = molecular target: Potassium voltage-gated channel subfamily A member 5 (Rattus norvegicus) (UniProt P19024); experiment: Inhibition of rat Kv1.5 expressed in Xenopus laevis oocytes at 1 uM at -90 mV holding potential by two-electrode voltage clamp assay relative to control; format: cell-based
[13] = molecular target: Potassium voltage-gated channel subfamily A member 6 (Rattus norvegicus) (UniProt P17659); experiment: Inhibition of rat Kv1.6 expressed in Xenopus laevis oocytes at 1 uM at -90 mV holding potential by two-electrode voltage clamp assay relative to control; format: cell-based
[14] = molecular target: T1, Potassium voltage-gated channel subfamily A member 3; experiment: Inhibition of human Kv1.3 expressed in Xenopus laevis oocytes at -90 mV holding potential by two-electrode voltage clamp assay
[15] = molecular target: T1, Potassium voltage-gated channel subfamily A member 3; experiment: Inhibition of human Kv1.3 expressed in Xenopus laevis oocytes at 1 uM at -90 mV holding potential by two-electrode voltage clamp assay relative to control
[16] = test system: Potassium voltage-gated channel subfamily H member 1 (Homo sapiens); experiment: Inhibition of human Kv10.1 expressed in Xenopus laevis oocytes at 1 uM at -90 mV holding potential by two-electrode voltage clamp assay relative to control

Sequence of Potassium voltage-gated channel subfamily A member 2 (P16389 whole entry): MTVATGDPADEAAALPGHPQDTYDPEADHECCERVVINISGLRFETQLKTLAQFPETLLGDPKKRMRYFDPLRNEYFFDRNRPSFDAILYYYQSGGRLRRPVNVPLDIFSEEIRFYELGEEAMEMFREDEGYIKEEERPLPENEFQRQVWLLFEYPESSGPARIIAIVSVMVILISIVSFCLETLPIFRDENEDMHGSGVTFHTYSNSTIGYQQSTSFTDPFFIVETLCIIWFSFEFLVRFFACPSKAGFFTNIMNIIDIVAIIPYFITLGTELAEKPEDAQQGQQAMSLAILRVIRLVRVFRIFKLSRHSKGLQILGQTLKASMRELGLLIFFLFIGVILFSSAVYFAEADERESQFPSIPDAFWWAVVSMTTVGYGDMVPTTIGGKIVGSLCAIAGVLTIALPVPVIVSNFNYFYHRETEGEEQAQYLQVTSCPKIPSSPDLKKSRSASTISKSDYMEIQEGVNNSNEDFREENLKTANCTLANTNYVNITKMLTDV
Sequence of Potassium voltage-gated channel subfamily A member 5 (P22460 whole entry): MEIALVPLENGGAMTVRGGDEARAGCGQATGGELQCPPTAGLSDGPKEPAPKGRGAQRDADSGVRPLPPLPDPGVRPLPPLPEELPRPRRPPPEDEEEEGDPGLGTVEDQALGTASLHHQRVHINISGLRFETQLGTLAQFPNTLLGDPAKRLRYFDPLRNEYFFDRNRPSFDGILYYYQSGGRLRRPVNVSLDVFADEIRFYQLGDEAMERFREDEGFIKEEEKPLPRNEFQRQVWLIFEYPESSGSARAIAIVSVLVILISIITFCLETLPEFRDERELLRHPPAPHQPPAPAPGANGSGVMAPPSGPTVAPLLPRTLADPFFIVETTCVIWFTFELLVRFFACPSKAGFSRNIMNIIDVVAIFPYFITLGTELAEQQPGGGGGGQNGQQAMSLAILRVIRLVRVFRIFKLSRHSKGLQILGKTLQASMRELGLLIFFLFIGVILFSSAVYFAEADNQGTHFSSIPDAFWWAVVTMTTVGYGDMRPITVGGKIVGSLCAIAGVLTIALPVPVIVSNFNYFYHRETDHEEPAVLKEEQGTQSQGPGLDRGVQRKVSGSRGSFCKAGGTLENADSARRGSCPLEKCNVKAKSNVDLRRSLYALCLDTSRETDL
Sequence of Potassium voltage-gated channel subfamily A member 4 (Rattus norvegicus) (P15385 whole entry): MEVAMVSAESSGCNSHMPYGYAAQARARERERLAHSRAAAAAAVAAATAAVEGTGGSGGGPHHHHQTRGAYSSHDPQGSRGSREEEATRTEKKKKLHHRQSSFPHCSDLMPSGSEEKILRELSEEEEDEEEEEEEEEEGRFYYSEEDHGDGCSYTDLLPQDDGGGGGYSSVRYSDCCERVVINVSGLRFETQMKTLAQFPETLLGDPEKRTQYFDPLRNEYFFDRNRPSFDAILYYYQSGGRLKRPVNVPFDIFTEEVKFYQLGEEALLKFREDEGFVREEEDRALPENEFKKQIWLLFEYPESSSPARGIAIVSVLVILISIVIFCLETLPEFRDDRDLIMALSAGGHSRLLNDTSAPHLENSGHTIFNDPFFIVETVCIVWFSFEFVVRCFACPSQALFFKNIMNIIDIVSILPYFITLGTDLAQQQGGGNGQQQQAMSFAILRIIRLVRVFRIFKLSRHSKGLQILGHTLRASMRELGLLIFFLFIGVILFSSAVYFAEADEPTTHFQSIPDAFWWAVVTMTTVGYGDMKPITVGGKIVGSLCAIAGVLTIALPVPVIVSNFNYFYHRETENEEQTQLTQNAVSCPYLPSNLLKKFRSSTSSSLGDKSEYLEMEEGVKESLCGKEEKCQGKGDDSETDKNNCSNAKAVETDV
Sequence of Potassium voltage-gated channel subfamily A member 4 (Rattus norvegicus, UniProt P15385) (P15385 whole entry): as above
Sequence of Potassium voltage-gated channel subfamily A member 4 (Homo sapiens, UniProt P22459) (P22459 whole entry): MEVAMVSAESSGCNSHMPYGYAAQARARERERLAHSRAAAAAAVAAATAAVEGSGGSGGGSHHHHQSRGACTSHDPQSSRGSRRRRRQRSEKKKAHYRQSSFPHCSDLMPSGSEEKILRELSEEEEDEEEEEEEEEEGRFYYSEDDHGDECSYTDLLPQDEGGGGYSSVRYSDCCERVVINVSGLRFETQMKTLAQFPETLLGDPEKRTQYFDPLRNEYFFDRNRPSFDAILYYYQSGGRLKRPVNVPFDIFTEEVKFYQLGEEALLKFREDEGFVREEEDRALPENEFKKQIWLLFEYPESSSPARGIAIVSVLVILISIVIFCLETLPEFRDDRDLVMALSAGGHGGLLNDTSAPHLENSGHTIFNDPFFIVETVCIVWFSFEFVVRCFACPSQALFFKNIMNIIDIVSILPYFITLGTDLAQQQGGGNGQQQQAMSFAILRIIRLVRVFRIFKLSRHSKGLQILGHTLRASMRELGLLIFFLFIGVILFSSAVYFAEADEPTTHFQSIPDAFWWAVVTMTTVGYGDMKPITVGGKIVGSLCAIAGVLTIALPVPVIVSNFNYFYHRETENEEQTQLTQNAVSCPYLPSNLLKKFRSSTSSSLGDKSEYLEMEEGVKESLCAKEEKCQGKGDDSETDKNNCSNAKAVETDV
Sequence of Potassium voltage-gated channel subfamily A member 2 (Rattus norvegicus) (P63142 whole entry): as the sequence (P16389 whole entry) above, with A9V, S198G, E355D counted along it
Sequence of Potassium voltage-gated channel subfamily A member 6 (Homo sapiens, UniProt P17658) (P17658 whole entry): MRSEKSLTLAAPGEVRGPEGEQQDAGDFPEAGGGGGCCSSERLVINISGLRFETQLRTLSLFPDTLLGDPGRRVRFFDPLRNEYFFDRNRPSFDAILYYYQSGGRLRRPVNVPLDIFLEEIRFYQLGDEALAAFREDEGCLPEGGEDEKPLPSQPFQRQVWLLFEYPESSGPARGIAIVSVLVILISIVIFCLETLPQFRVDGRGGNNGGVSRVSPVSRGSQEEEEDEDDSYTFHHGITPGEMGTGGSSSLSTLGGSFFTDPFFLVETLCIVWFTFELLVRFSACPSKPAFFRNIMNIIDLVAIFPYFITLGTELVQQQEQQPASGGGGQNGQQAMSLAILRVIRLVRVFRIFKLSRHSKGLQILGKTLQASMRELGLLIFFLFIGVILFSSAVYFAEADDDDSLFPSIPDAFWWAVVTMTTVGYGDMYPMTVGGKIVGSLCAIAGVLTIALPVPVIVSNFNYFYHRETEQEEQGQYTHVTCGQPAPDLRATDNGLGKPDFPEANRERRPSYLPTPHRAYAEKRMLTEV
Sequence of Potassium voltage-gated channel subfamily A member 1 (Rattus norvegicus) (P10499 whole entry): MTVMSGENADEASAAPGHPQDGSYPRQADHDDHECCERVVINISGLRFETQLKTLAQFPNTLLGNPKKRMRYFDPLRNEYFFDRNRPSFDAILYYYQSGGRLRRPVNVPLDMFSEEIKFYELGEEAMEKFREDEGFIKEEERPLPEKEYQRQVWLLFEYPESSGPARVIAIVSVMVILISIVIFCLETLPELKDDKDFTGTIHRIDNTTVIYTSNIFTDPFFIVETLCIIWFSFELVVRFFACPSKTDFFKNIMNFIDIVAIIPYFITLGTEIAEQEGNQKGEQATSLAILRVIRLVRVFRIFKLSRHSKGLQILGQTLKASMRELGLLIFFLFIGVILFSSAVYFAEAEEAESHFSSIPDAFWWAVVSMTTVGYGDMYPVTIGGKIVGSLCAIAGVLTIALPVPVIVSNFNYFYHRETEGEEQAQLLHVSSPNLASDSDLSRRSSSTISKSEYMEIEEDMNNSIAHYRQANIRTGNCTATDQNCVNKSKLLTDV

Compound | IC50 [1] [µM] | IC50 [2] [µM] | IC50 [3] [µM] | IC50 [4] [µM] | IC50 [5] [µM] | IC50 [6] [µM] | IC50 [7] [nM] | IC50 [8] [µM] | inhibition [9] | inhibition [10] | inhibition [11] | inhibition [12] | inhibition [13] | IC50 [14] [µM] | inhibition [15] | inhibition [16]
Nc1ncc(/C=C/CNC(=O)c2cc(Br)c(Br)[nH]2)[nH]1 [OROIDIN] | > 30 | > 30 | 4.7 | 2.1 | 16 | 4.9 | 5700 | > 10 | inactive | 10% | 32% | inactive | inactive | 0.82 | 58% | inactive
Nc1nc(/C=C/CNC(=O)c2cccnc2)c[nH]1 | – | – | > 30 | – | – | – | – | – | inactive | inactive | inactive | inactive | inactive | – | inactive | inactive
Nc1ncc(/C=C/CNC(=O)c2ccc[nH]2)[nH]1 [CLATHRODIN] | > 30 | > 30 | > 30 | > 30 | > 30 | > 30 | – | – | inactive | inactive | inactive | inactive | inactive | – | inactive | inactive
Nc1nc(/C=C/CNC(=O)c2cc(Br)c[nH]2)c[nH]1 | > 30 | > 30 | 2.5 | 5.3 | 7.6 | 3.7 | – | – | inactive | inactive | 11% | 10% | 22% | – | 32% | inactive
Cc1[nH]c(C(=O)NC/C=C/c2c[nH]c(N)n2)cc1Cl | > 30 | > 30 | 25 | 15 | > 30 | 17 | 730 | > 10 | 68% | inactive | 71% | 72% | inactive | > 10 | inactive | inactive
Nc1nc(/C=C/CNC(=O)c2cc(Cl)c(Cl)[nH]2)c[nH]1 | > 30 | > 30 | 1.4 | 1.5 | 6.1 | 1.6 | 600 | 0.17 | inactive | inactive | 90% | 62% | inactive | > 10 | inactive | inactive
Nc1nc(CCCNC(=O)C2Cc3ccccc3N2)c[nH]1 (stereo unspecified) | – | – | > 30 | – | – | – | – | – | inactive | inactive | inactive | inactive | inactive | – | inactive | inactive
Nc1nc(/C=C/CNC(=O)C2CCNCC2)c[nH]1 | – | – | > 30 | – | – | – | – | – | 22% | inactive | inactive | inactive | inactive | – | 28% | inactive
Nc1nc(/C=C/CNC(=O)c2cc3ccccc3[nH]2)c[nH]1 | > 30 | > 30 | 21 | 13 | > 30 | 14 | – | – | inactive | inactive | inactive | inactive | 42% | – | inactive | inactive
